Calls of active or inactive are those of the source. The rule behind the calls is not given here.
How the values were obtained:
Saccharomyces cerevisiae = experiment: Inhibition of Saccharomyces cerevisiae alpha-glucosidase at 200 uM using p-nitrophenyl-glycoside as substrate incubated for 20 mins followed by substrate addition measured immediately relative to control
In short: (§1)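 Yeast α-glucosidase from S. cerevisiae, from an enzyme stock of 2.0 units/mL, in 0.01 M potassium phosphate buffer at pH 7.0. Sample in DMSO was preincubated with enzyme for 20 min at 37 °C. p-Nitrophenyl glycoside (3 mg/mL stock) was then added and A410 read immediately at 37 °C. Inhibition % = (B−S)/B×100, with B as the DMSO blank. Screened at 200 μM; compounds above 45% inhibition went on to IC50. Triplicates.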

[1] = Inhibition of Saccharomyces cerevisiae alpha-glucosidase using p-nitrophenyl-glycoside as substrate incubated for 20 mins followed by substrate addition measured immediately; in short: as §1
[2] = biological target: T1, Phosphotyrosine protein phosphatase (Mycobacterium tuberculosis) (UniProt A0A045ISB3); experiment: Inhibition of Mycobacterium tuberculosis H37Ra PTPB expressed in Escherichia coli BL21 (DE3) at 50 uM using p-nitrophenyl phosphate as substrate preincubated for 10 mins followed by substrate addition measured for 5 mins by spectrophotometric analysis
T1 sequence (whole entry): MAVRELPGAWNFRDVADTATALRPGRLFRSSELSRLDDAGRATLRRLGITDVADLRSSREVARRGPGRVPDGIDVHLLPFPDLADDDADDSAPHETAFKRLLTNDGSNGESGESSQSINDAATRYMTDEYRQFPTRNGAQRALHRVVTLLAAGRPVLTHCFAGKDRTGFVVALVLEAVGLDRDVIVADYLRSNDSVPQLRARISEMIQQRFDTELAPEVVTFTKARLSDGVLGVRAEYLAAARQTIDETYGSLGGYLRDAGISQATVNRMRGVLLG
In short: (§2)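 Triplicate wells; reaction buffer 50 mM Tris/100 mM NaCl, pH 7.0; p-nitrophenyl phosphate as substrate; oleanolic acid as positive control. Full details on enzyme overexpression, purification and assay are given in an earlier report.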

A549 = experiment: Cytotoxicity against human A549 cells by MTT assay; type: functional, cell-based
In short: (§3)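 MTT read-out in human cell lines A549, HepG2, HeLa, MCF-7 and HEK293T. Compounds were tested at 100 μM. Other details follow a prior report.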

HepG2 = experiment: Cytotoxicity against human HepG2 cells by MTT assay; type: functional, cell-based; in short: as §3
HeLa = experiment: Cytotoxicity against human HeLa cells by MTT assay; type: functional, cell-based; in short: as §3
MCF7 = experiment: Cytotoxicity against human MCF7 cells by MTT assay; type: functional, cell-based; in short: as §3
HEK-293T = experiment: Cytotoxicity against human HEK293T cells by MTT assay; type: functional, cell-based; in short: as §3
[3] = biological target: T2, Phosphotyrosine protein phosphatase (Mycobacterium tuberculosis, UniProt A0A045ISB3); experiment: Inhibition of Mycobacterium tuberculosis H37Ra PTPB expressed in Escherichia coli BL21 (DE3) using p-nitrophenyl phosphate as substrate preincubated for 10 mins followed by substrate addition measured for 5 mins by spectrophotometric analysis; in short: as §2
T2 sequence (A0A045ISB3 whole entry): T1 sequence (whole entry)

COc1cc(O)c2c(=O)oc(C[C@@H](O)C(Cl)Cl)cc2c1O
inhibition (Saccharomyces cerevisiae): 91%
IC50 [1]: 45.1 µM
inhibition [2]: inactive
Activity (A549): inactive
Activity (HepG2): inactive
Activity (HeLa): inactive
Activity (MCF7): inactive
Activity (HEK-293T): inactive

COc1cc(O)c2c(=O)oc(C[C@@H](Cl)CO)cc2c1
inhibition (Saccharomyces cerevisiae): 58%
IC50 [1]: 158 µM
inhibition [2]: inactive
Activity (A549): inactive
Activity (HepG2): inactive
Activity (HeLa): inactive
Activity (MCF7): inactive
Activity (HEK-293T): inactive

COc1cc(O)c2c(=O)oc(C[C@@H](Cl)CO)cc2c1O
inhibition (Saccharomyces cerevisiae): 66%
IC50 [1]: 110 µM
inhibition [2]: inactive
Activity (A549): inactive
Activity (HepG2): inactive
Activity (HeLa): inactive
Activity (MCF7): inactive
Activity (HEK-293T): inactive

COc1cc(O)c2c(=O)oc(C[C@@H]3O[C@@H]3C(C)=O)cc2c1
inhibition (Saccharomyces cerevisiae): 95%
IC50 [1]: 38.1 µM
inhibition [2]: inactive
Activity (A549): inactive
Activity (HepG2): inactive
Activity (HeLa): inactive
Activity (MCF7): inactive
Activity (HEK-293T): inactive

CC1(C)CC[C@]2(C(=O)O)CC[C@]3(C)C(=CC[C@@H]4[C@@]5(C)CC[C@H](O)C(C)(C)[C@@H]5CC[C@]43C)[C@@H]2C1 [OLEANOLIC_ACID]
IC50 [3]: 22.1 µM

COc1cc(O)c2c(=O)oc(C[C@H](C)O)cc2c1
inhibition (Saccharomyces cerevisiae): 33%
inhibition [2]: inactive
Activity (A549): inactive
Activity (HepG2): inactive
Activity (HeLa): inactive
Activity (MCF7): inactive
Activity (HEK-293T): inactive

COc1cc(O)c2c(=O)oc(C[C@@H](O)CO)cc2c1
inhibition (Saccharomyces cerevisiae): 43%
inhibition [2]: inactive
Activity (A549): inactive
Activity (HepG2): inactive
Activity (HeLa): inactive
Activity (MCF7): inactive
Activity (HEK-293T): inactive

COc1cc(O)c2c(=O)oc(C[C@@H](O)CC(C)=O)cc2c1
inhibition (Saccharomyces cerevisiae): 38%
inhibition [2]: inactive
Activity (A549): inactive
Activity (HepG2): inactive
Activity (HeLa): inactive
Activity (MCF7): inactive
Activity (HEK-293T): inactive

C[C@H]1O[C@H](O[C@H]2[C@H](O)[C@@H](O)[C@@H](O[C@H]3[C@H](O)[C@@H](O)C(O)O[C@@H]3CO)O[C@@H]2CO)[C@H](O)[C@@H](O)[C@@H]1N[C@H]1C=C(CO)[C@@H](O)[C@H](O)[C@H]1O (stereo partly specified) [ACARBOSE]
inhibition (Saccharomyces cerevisiae): 19%
IC50 [1]: 478 µM

COc1cc(O)c2c(=O)oc(C[C@@H](O)CCl)cc2c1
inhibition (Saccharomyces cerevisiae): 41%
inhibition [2]: inactive
Activity (A549): inactive
Activity (HepG2): inactive
Activity (HeLa): inactive
Activity (MCF7): inactive
Activity (HEK-293T): inactive

COc1cc(O)c2c(=O)oc(C[C@@H](O)CO)cc2c1O
inhibition (Saccharomyces cerevisiae): 83%
IC50 [1]: 78.1 µM
inhibition [2]: inactive
Activity (A549): inactive
Activity (HepG2): inactive
Activity (HeLa): inactive
Activity (MCF7): inactive
Activity (HEK-293T): inactive

C[C@H](O)Cc1cc2c(O)c(O)cc(O)c2c(=O)o1
inhibition (Saccharomyces cerevisiae): 91%
IC50 [1]: 40.5 µM
IC50 [3]: 20.7 µM
Activity (A549): inactive
Activity (HepG2): inactive
Activity (HeLa): inactive
Activity (MCF7): inactive
Activity (HEK-293T): inactive

COC(=O)[C@@H]1[C@H](C(=O)OC)[C@@H](c2cc3cc(OC)cc(O)c3c(=O)o2)[C@H]1c1cc2cc(OC)cc(O)c2c(=O)o1
inhibition (Saccharomyces cerevisiae): 18%
inhibition [2]: inactive
Activity (A549): inactive
Activity (HepG2): inactive
Activity (HeLa): inactive
Activity (MCF7): inactive
Activity (HEK-293T): inactive

COC(=O)[C@@H]1[C@H](C(=O)OC)[C@H](c2cc3cc(OC)cc(O)c3c(=O)o2)[C@@H]1c1cc2cc(OC)cc(O)c2c(=O)o1
inhibition (Saccharomyces cerevisiae): 23%
inhibition [2]: inactive
Activity (A549): inactive
Activity (HepG2): inactive
Activity (HeLa): inactive
Activity (MCF7): inactive
Activity (HEK-293T): inactive

COc1cc(O)c2c(=O)oc(C[C@@H](O)C(Cl)Cl)cc2c1
inhibition (Saccharomyces cerevisiae): 69%
IC50 [1]: 102 µM
inhibition [2]: inactive
Activity (A549): inactive
Activity (HepG2): inactive
Activity (HeLa): inactive
Activity (MCF7): inactive
Activity (HEK-293T): inactive
